The source made the active and inactive calls.
Tests used:
Format in all cases: cell-based
[1] = target: T1, Toll-like receptor 3 (Mus musculus) (UniProt Q99MB1); assay: Inhibition of TRIF recruitment to TLR3 in C57BL/6 mouse BMDM cells assessed as inhibition of pI:pC-induced IkappaBalpha degradation up to 90 mins by Western blot analysis
T1 sequence (whole entry): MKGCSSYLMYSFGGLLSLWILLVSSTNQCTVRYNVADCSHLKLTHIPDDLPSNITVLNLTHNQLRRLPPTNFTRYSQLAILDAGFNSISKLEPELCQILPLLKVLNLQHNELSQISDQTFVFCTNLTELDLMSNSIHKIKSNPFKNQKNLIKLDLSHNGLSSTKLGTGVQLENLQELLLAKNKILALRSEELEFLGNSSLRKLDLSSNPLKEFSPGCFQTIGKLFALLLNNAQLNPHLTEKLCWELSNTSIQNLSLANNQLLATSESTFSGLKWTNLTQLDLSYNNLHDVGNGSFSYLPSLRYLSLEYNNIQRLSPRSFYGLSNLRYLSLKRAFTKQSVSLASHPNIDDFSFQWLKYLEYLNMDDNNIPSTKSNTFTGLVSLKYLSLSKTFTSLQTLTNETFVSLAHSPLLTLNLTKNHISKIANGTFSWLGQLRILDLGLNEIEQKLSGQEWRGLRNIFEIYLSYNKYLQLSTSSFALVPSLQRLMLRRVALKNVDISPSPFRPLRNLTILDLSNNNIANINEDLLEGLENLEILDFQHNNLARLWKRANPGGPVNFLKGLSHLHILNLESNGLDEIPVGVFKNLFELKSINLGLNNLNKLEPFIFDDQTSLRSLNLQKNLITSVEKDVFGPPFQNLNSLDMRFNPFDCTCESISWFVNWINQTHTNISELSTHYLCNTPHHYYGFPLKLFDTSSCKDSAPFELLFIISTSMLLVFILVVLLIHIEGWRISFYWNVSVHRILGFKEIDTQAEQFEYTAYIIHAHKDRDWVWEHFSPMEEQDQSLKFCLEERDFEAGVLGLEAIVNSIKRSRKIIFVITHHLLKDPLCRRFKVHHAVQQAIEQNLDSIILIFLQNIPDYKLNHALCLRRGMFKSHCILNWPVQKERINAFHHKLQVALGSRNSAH
Summary of the method: (§1)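 Bone marrow macrophages from C57BL/6 mice, grown in 70% growth medium (DMEM, 10% FBS) plus 30% L929-conditioned medium and given fresh medium 12-14 h before stimulation. Stimuli: IL-1 40 ng/ml, HKSA ~10^8 cfu/ml, pI:pC 50 μg/ml or CpG 10 μg/ml, ± compound at 10 μM (final) added from a 200x DMSO stock. IκBα and p38 profiled by immunoblot. Three independent experiments, quantitated and normalized.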

[2] = target: T1, Toll-like receptor 3 (Mus musculus); assay: Inhibition of TRIF recruitment to TLR3 in C57BL/6 mouse BMDM cells assessed as inhibition of pI:pC-induced IkappaBalpha phosphorylation up to 90 mins by Western blot analysis; summary of the method: as §1
[3] = target: T2, Toll-like receptor 9 (Mus musculus) (UniProt Q9EQU3); assay: Inhibition of MyD88 recruitment to TLR9 in C57BL/6 mouse BMDM cells assessed as inhibition of CpG-induced IkappaBalpha degradation up to 90 mins by Western blot analysis; summary of the method: as §1
T2 sequence (whole entry): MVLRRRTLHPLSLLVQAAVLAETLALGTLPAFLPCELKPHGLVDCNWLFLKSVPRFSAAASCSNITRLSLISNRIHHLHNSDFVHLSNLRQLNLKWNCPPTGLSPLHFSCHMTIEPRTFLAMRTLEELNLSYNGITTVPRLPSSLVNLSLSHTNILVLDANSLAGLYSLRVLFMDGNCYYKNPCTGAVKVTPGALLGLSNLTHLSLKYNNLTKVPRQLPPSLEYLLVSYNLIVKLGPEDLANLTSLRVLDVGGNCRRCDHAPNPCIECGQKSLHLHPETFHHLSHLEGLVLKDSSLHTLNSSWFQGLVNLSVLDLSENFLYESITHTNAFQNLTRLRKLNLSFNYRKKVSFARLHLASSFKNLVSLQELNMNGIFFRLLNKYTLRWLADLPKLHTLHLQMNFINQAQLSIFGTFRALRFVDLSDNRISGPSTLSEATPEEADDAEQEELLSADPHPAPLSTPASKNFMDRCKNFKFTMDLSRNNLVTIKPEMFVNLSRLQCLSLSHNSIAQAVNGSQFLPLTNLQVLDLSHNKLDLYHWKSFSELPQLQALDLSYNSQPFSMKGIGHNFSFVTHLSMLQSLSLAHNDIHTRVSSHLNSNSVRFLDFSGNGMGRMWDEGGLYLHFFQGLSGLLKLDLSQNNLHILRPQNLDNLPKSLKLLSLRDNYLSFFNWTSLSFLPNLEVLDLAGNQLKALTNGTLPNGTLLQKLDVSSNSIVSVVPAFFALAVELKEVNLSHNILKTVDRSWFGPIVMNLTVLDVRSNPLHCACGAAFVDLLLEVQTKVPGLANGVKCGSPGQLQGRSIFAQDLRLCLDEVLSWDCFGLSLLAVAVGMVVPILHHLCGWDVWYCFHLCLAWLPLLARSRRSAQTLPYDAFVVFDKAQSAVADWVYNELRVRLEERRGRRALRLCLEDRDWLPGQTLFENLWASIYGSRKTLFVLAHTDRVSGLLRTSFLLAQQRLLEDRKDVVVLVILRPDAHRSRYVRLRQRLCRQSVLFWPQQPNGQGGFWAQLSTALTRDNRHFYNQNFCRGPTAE

[4] = target: Toll-like receptor 2 (Mus musculus) (UniProt Q9QUN7); assay: Inhibition of MyD88 recruitment to TLR2 in C57BL/6 mouse BMDM cells assessed as inhibition of HKSA-induced IkappaBalpha degradation up to 90 mins by Western blot analysis; summary of the method: as §1

Measured: inhibition

Toll-like receptor 2 (Mus musculus), sequence (Q9QUN7 whole entry): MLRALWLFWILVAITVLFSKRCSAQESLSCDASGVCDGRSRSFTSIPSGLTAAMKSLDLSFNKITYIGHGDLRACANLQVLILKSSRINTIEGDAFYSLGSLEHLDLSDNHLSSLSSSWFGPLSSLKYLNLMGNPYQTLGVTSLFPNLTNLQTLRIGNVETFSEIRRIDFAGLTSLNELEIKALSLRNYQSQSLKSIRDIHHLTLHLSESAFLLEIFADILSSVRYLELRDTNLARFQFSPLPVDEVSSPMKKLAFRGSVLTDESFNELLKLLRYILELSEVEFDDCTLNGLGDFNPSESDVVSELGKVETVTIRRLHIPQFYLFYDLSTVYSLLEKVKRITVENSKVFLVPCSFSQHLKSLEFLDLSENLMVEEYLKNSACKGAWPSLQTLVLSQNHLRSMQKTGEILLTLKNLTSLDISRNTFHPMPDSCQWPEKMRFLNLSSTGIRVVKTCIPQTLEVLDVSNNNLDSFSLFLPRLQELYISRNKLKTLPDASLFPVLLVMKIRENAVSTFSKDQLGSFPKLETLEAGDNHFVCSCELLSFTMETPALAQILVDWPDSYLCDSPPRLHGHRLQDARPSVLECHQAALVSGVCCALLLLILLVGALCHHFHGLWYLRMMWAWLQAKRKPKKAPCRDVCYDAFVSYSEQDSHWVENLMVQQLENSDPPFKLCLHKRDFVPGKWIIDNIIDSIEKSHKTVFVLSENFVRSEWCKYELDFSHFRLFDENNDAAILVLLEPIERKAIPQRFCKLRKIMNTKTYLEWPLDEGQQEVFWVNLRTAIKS

O=C(CCCCCN1C(=O)CCC1=O)Oc1ccc2cc(C(C(=O)NCc3ccccc3)N(C(=O)Cc3ccc4c(c3)OCO4)C3CC3)ccc2c1 (configuration not stated)
active: all assays above

O=C(CCCCCN1C(=O)C=CC1=O)Oc1ccc2cc(C(C(=O)NCc3ccccc3)N(C(=O)Cc3ccc4c(c3)OCO4)C3CC3)ccc2c1 (configuration not stated)
active: all assays above

O=C(CCCCCCCC(=O)ON1C(=O)CCC1=O)Oc1ccc2cc(C(C(=O)NCc3ccccc3)N(C(=O)Cc3ccc4c(c3)OCO4)C3CC3)ccc2c1 (configuration not stated)
active: all assays above
